This passage reports inhibition, IC50 and Activity results from ChEMBL document CHEMBL4765366, “Targeting fungal virulence factor by small molecules: Structure-based discovery of novel secreted aspartic protease 2 (SAP2) inhibitors” (Eur J Med Chem, 2020).

SMILES strings stand for the structures. Activity calls are given as the source filed them. The rule behind the calls is not given here.

Experiment [1] relates to Candida albicans. Nature of the experiment: Antibiofilm activity against azole resistant Candida albicans 0304103 assessed as inhibition of biofilm formation at 0.5 ug/ml in presence of fluconazole incubated for 24 hrs by XTT-dye based assay. To be noted: dose 0.5 µg/ml. The format is functional, organism-based. (Tetrazolium assays rely on reduction of a dye to a coloured formazan, in cell work by metabolically active cells.)

Experiment [2] is described as follows: Inhibition of recombinant Candida albicans SAP2 using Dabcyl-Arg-Lys-Pro-Ala-Leu-Phe-Phe-Arg-Leu-Glu (EDANS)-Arg-OH as substrate incubated for 30 mins followed by substrate addition and measured after 30 mins by spectrophotometry.
Experiment [3] has as its system Candida tropicalis. Nature of the experiment: Antibiofilm activity against azole resistant Candida tropicalis 10186 assessed as inhibition of biofilm formation incubated for 24 hrs by XTT-dye based assay. The experiment is classed as functional, organism-based. To be noted: dose 4-64 µg/ml. The method, boiled down: (§1)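 Cell suspensions (1.0 × 10^5 CFU/mL) were adhered for 90 min at 37°C, then rinsed three times with PBS. Compounds were added at a range of concentrations from 2 mg/mL DMSO stocks, with fluconazole as the positive control. Plates were cultured 24 h at 37°C, and biofilm was measured semi-quantitatively by XTT reduction.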

Experiment [4] relates to Candida tropicalis. Nature of the experiment: Antibiofilm activity against azole resistant Candida tropicalis 10186 assessed as inhibition of biofilm formation at 64 ug/ml incubated for 24 hrs by XTT-dye based assay relative to control. The format is functional. The method, boiled down: as §1
Experiment [5] deals with Candida albicans. Nature of the experiment: Antifungal activity against azole resistant Candida albicans 0304103 infected in ICR mouse assessed as reduction in fungal burden in kidney at 10 mg/kg, ip administered for 4 days. The experiment is classed as functional, organism-based. To be noted: time 4.0 day. The method, boiled down: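 Female ICR mice (20–25 g) were immunosuppressed with cyclophosphamide, 100 mg/kg ip in saline. After 24 h they were infected iv with 0.2 mL of 1×10^5 CFU/mL cells. Starting 24 h after infection, mice (4 per group) received the drug ip once daily for four days; controls received saline or fluconazole 10 mg/kg. Kidneys were homogenized and plated on YPD at 30°C for log10 CFU.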

The subject of experiment [6] is Candida tropicalis. Nature of the experiment: Inhibition of hyphal formation in azole resistant Candida tropicalis 10186 at 4 to 16 ug/ml incubated for 7 hrs by microscopic imaging analysis. The format is functional, organism-based. The settings on record: dose 4-16 µg/ml. The procedure, abridged:
(§2)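 Yeast cells (1.0 × 10^5 CFU/mL) were exposed to a range of compound concentrations, with fluconazole as the positive drug. Plates were incubated at 37°C for 3 h (C. albicans 0304103 and SC5314) or 7 h (C. tropicalis 10186). Hyphal growth was then observed and photographed by microscopy.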

Experiment [7] concerns Candida albicans. Nature of the experiment: Inhibition of hyphal formation in azole sensitive Candida albicans SC5314 at 128 ug/ml incubated for 3 hrs by microscopic imaging analysis. The format is functional. The procedure, abridged: as §2
In experiment [8] the test system is Candida tropicalis. Nature of the experiment: Inhibition of hyphal formation in azole resistant Candida tropicalis 10186 at 64 ug/ml incubated for 7 hrs by microscopic imaging analysis. The format is functional. The method, boiled down: as §2
Experiment [9] deals with Candida albicans. Nature of the experiment: Inhibition of hyphal formation in azole resistant Candida albicans 0304103 at 128 ug/ml incubated for 3 hrs by microscopic imaging analysis. The experiment is classed as functional. The method, boiled down:
as §2

The subject of experiment [10] is Candida albicans. Nature of the experiment: Upregulation of TEC1 in azole resistant Candida albicans 0304103 at 64 ug/ml by qRT-PCR analysis. The experiment is classed as functional. The settings on record: dose 64.0 µg/ml. Background: Quantitative PCR measures a nucleic acid by following its amplification.
Experiment [11] relates to Candida albicans. Nature of the experiment: Downregulation of EFG1 in azole resistant Candida albicans 0304103 at 64 ug/ml by qRT-PCR analysis. The experiment is classed as functional. To be noted: dose 64.0 µg/ml.
Experiment [12] deals with Candida albicans. Nature of the experiment: Inhibition of hyphal formation in azole resistant Candida albicans 0304103 at 4 to 32 ug/ml incubated for 3 hrs by microscopic imaging analysis. The experiment is classed as functional, organism-based. To be noted: dose 4-32 µg/ml. The method, boiled down:
as §2

In experiment [13] the test system is Candida albicans. Nature of the experiment: Downregulation of ALS3 in azole resistant Candida albicans 0304103 at 64 ug/ml by qRT-PCR analysis. The format is functional. The settings on record: dose 64.0 µg/ml.
The subject of experiment [14] is Candida albicans. Nature of the experiment: Antibiofilm activity against azole resistant Candida albicans 0304103 assessed as inhibition of biofilm formation incubated for 24 hrs by XTT-dye based assay. To be noted: dose 4-64 µg/ml. The format is functional, organism-based. The procedure, abridged:
as §1

The subject of experiment [15] is Candida albicans. Nature of the experiment: Downregulation of SAP2 in azole resistant Candida albicans 0304103 at 64 ug/ml by qRT-PCR analysis. The experiment is classed as functional. The settings on record: dose 64.0 µg/ml.
Experiment [16] has as its system Candida albicans. Nature of the experiment: Downregulation of ECE2 in azole resistant Candida albicans 0304103 at 64 ug/ml by qRT-PCR analysis. The experiment is classed as functional. To be noted: dose 64.0 µg/ml.
The subject of experiment [17] is Candida albicans. Nature of the experiment: Inhibition of recombinant Candida albicans SAP2 at 100 uM using Dabcyl-Arg-Lys-Pro-Ala-Leu-Phe-Phe-Arg-Leu-Glu (EDANS)-Arg-OH as substrate incubated for 30 mins followed by substrate addition and measured after 30 mins by spectrophotometry relative to control. To be noted: time 60.0 min. The procedure, abridged:
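FRET assay with purified expressed C. albicans SAP2 in 50 mM sodium citrate, 50 mM NaCl, pH 4.5. Compound (diluted in DMSO) was preincubated with enzyme 30 min before adding the Dabcyl/EDANS peptide substrate (18.75 μM solution in DMSO). Reaction ran 30 min at 30 °C, then fluorescence was read at ex 340, em 485 nm. Pepstatin A was the positive control.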

The subject of experiment [18] is Candida albicans. Nature of the experiment: Inhibition of hyphal formation in azole sensitive Candida albicans SC5314 at 4 to 32 ug/ml incubated for 3 hrs by microscopic imaging analysis. The format is functional, organism-based. To be noted: dose 4-32 µg/ml. The method, boiled down:
as §2

For experiment [19], the system named is Candida albicans. Nature of the experiment: Upregulation of CPH1 in azole resistant Candida albicans 0304103 at 64 ug/ml by qRT-PCR analysis. To be noted: dose 64.0 µg/ml. The format is functional.
Experiment [20] concerns Candida albicans. Nature of the experiment: Antibiofilm activity against azole resistant Candida albicans 0304103 assessed as inhibition of biofilm formation at 32 ug/ml in presence of fluconazole incubated for 24 hrs by XTT-dye based assay relative to control. The experiment is classed as functional.
Experiment [21] concerns Candida albicans. Nature of the experiment: Antibiofilm activity against azole resistant Candida albicans 0304103 assessed as inhibition of biofilm formation at 64 ug/ml incubated for 24 hrs by XTT-dye based assay relative to control. The experiment is classed as functional. The procedure, abridged: as §1

For `Cc1ccc(CN2C(=O)/C(=C/c3ccc(OCC(=O)O)cc3OCC(=O)O)c3ccc(-c4ccc(C)cc4)cc32)cc1`, the inhibition entry with Candida albicans [1] and in the experiment with Candida tropicalis [6] was “Active” in each case. For the same compound, the IC50 in experiment [2] was found to be 920 nM. In addition, the inhibition entry in the experiment on Candida tropicalis [3] was “Dose-dependent effect”; with Candida albicans [14], “Dose-dependent effect”; in the experiment with Candida albicans [17] it was 100%. In addition, the figures for the inhibition at 64 µg/mL in the experiment on Candida tropicalis [4] and in the experiment on Candida tropicalis [8] were above 50% and 100%, respectively. Besides, the result in the experiment on Candida albicans [5], in the experiment on Candida albicans [10], with Candida albicans [11], with Candida albicans [13], with Candida albicans [15] and in the experiment on Candida albicans [16] was Active. Further, the outcome in the experiment on Candida albicans [19] was Active. Besides, the inhibition at 128 µg/mL in the experiment with Candida albicans [7] and in the experiment on Candida albicans [9] was 100% each time. Further, the inhibition entry in the experiment with Candida albicans [12] and in the experiment on Candida albicans [18] was “inactive” each time. For the same compound, the inhibition at 32 µg/mL in the experiment on Candida albicans [20] worked out at 90%.

Take `Cc1ccc(-c2ccc3c(c2)N(Cc2ccc(Cl)cc2)C(=O)/C3=C/c2ccc(OCC(=O)O)cc2OCC(=O)O)cc1`: the inhibition result in the experiment with Candida tropicalis [3] is “Dose-dependent effect”; in the experiment with Candida albicans [14], “Dose-dependent effect”; in the experiment with Candida albicans [17] it was 100%. The inhibition at 64 µg/mL in the experiment on Candida tropicalis [4] and in the experiment on Candida albicans [21] was above 50% in each case. Also, the result with Candida albicans [15] was Active.

One may read the inhibition as the share of the control response that was lost under treatment. In general, IC50 refers to the point on the concentration scale where inhibition reaches its midpoint.
